A number with no mark means an inactive call. The source made the active and inactive calls.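 The calls were made as follows, unless noted: active = fluorescence slope after compound addition differing from the mean of all tested samples at 99.7% confidence, mostly higher but some lower; inactive = the rest.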
What follows are molecules tested against Voltage-gated potassium channel subunit beta-2 (Rattus norvegicus) (UniProt P62483) (assay: KvBeta positive modulators, primary screen, biochemical, NADPH fluorescence (AID 623;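 active = NADPH fluorescence slope more negative than the mean of all samples by about 3 SD, 99.7% confidence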;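 also: fluorescence intensity change per second fitted from 20 to 320 s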)). Details: Recombinant KvBeta, NADPH fluorescence decrease slope, 10 min; at 10 µM; hits give low values.
Voltage-gated potassium channel subunit beta-2 (Rattus norvegicus), sequence (P62483 whole entry, looked up): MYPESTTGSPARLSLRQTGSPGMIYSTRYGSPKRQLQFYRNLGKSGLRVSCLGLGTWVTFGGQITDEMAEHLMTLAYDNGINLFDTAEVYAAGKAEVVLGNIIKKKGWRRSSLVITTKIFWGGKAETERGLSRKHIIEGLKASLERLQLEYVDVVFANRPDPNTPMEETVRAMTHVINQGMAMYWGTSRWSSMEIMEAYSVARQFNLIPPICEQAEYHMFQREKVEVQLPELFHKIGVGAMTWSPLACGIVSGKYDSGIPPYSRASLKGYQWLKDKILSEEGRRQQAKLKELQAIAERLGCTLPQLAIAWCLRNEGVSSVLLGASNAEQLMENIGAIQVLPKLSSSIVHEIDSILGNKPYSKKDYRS

Structure (SMILES) | NADPH fluorescence slope
Cc1cc(C)cc(OCCCC(=O)O)c1 | -4.2e-05
c1ccc2c(c1)C(=Nn1cnnc1)c1ccccc1-2 | -6.8e-05
COc1ccc(C2C(C#N)=C(C)NC3=C2C(=O)CC(C)(C)C3)c(OC)c1 (stereo not given) | -4.1e-06
CCCN1CCN(CCCNC(=O)Cn2nc(-c3ccc(Cl)cc3)ccc2=O)CC1 | -8.1e-05
CCCN(CCC)c1nc2ccccc2n2c(C)nnc12 | -3.2e-05
COc1ccc(CC(=O)NCc2cccs2)cc1 | 0.000126
O=C1c2ccccc2C(O)(Cc2ccccc2)N1Cc1ccco1 (stereo not given) | -1.5e-05
Cc1[nH]c(=O)[nH]c(=O)c1S(=O)(=O)N(C)Cc1ccccc1 | 3.7e-05
COc1cccc(NC(=O)Cc2nnc(SCC(=O)c3ccccc3)n2C)c1 | 1.7e-05
COc1cccc(N2CCN(CC(=O)NCc3cccs3)CC2)c1 | -1.7e-05
CCN(c1cccc(C)c1)S(=O)(=O)c1ccc2[nH]c(=O)c(=O)[nH]c2c1 | -0.000128
COc1ccccc1CN(Cc1nc2ccccc2c(=O)[nH]1)C(=O)Nc1ccccc1 | -4.8e-05
Cc1ccccc1-c1nc(CN2CCC(C(=O)NCc3cccnc3)CC2)c(C)o1 | -0.000229
CC1(C)NC(=O)N(CNc2cc(Cl)ccc2Cl)C1=O | -0.000384
CCS(=O)(=O)c1ccc(S(=O)(=O)CC)s1 | -4.4e-05
O=C(O)C1CCCN1C(=O)Nc1ccc(F)cc1 (stereo not given) | -4.9e-05
COCC(=O)N(Cc1ccc(OC)cc1)Cc1nc2ccccc2c(=O)[nH]1 | -4.4e-05
COc1ccc(OCc2cccc(C(=O)O)c2)cc1 | 5e-05
Cc1nc2ccccc2c(=O)n1/N=C/c1ccncc1 | -3.4e-05
C=C(c1cccc2ccccc12)P(=O)(O)O | -0.000279

Structure (SMILES) | NADPH fluorescence slope
COc1ccc(-c2cc3nc4n(c(=O)c3s2)CCC4)cc1 | -3.4e-05
CCCC(CCC)n1[nH]c(=O)c2c(C)cc(C)nc21 | 3.6e-05
CCOC(=O)CS(=O)(=O)c1nc(-c2ccccc2)cc(C(F)(F)F)n1 | -1.5e-05
Cc1n[nH]c(C)c1S(=O)(=O)N1CCCCCC1 | 1.3e-05
CCN(CCO)C1CC(=O)N(c2ccccc2C)C1=O (stereo not given) | -3.6e-05
Nc1nc2sc3c(c2c(=O)s1)CCCC3 | -0.0002
CCOC(=O)c1[nH]c(C)c(C(=O)N(C)C)c1C | -1.4e-05
Cc1cc(C)n(-c2nc3ccccc3c(=O)n2OCCOc2ccccc2)n1 | 8.7e-05
C/C(NC1CCCC1)=C(/C#N)C(N)=O | -2.4e-05
CCOc1ccc(C(=O)N(Cc2ccc(N(C)C)cc2)C2CCS(=O)(=O)C2)cc1 (stereo not given) | -3.1e-05
Cc1ccc(NC(=O)Cn2cccc2)cc1Cl | -5.7e-05
NC(=O)c1sc2nc(N3CCCCC3)c3c(c2c1N)CCCC3 | 0
O=C(Nc1nc(-c2ccc(S(=O)(=O)N3CCCCCC3)cc2)cs1)c1cccs1 | -2.4e-05
Cc1ccc2ncnc(NCCCN3CCOCC3)c2c1 | -0.000336
CCOC(=O)c1cc2c(=O)n3cccc(C)c3nc2n(Cc2ccco2)c1=NC(=O)c1cccnc1 | -2e-05
O=S(=O)(c1ccc2c(c1)OCCO2)N(Cc1ccc(F)cc1)Cc1nnc(-c2cccs2)o1 | -0.000116
COc1ccccc1-n1c(SCC(N)=O)nnc1-c1ccccc1 | -3.5e-05
CCCNC(=O)c1c(N)n(-c2cc(OC)cc(OC)c2)c2nc3ccccc3nc12 | 2.2e-05
COc1cc(C2c3c(oc4c(C)cc(C)cc4c3=O)C(=O)N2Cc2cccnc2)cc(OC)c1OC (stereo not given) | 1.8e-05
O=C(c1cc(-c2ccco2)nn1-c1cccc(Cl)c1)N1CCCCC1 | -1.4e-05

Each molecule was assayed against Muscarinic acetylcholine receptor M4 (Homo sapiens) (UniProt P08173) (assay: compounds altering M4/GIRK thallium flux, either direction, primary screen, M4 allosteric agonist project, cell-based, HEK293 M4/GIRK, BTC-AM (AID 625;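 also: thallium influx through GIRK channels coupled to M4 in HEK293 cells with BTC-AM dye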)). Details: at 10 µM, actives lie on both sides.
How it was run: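 assay system = HEK293 cells with M4 receptor and GIRK channels | medium = pH 7.3 thallium assay buffer | doses = 10 µM final, single point | timing = cells overnight at 37 °C, BTC-AM loading 1 h, reads 2 min total | signal = BTC-AM fluorescence, 1 Hz kinetic reads | read-out = post-addition slope, 15–24 s, of baseline-normalized fluorescence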

Muscarinic acetylcholine receptor M4 (Homo sapiens), sequence (P08173 whole entry, looked up): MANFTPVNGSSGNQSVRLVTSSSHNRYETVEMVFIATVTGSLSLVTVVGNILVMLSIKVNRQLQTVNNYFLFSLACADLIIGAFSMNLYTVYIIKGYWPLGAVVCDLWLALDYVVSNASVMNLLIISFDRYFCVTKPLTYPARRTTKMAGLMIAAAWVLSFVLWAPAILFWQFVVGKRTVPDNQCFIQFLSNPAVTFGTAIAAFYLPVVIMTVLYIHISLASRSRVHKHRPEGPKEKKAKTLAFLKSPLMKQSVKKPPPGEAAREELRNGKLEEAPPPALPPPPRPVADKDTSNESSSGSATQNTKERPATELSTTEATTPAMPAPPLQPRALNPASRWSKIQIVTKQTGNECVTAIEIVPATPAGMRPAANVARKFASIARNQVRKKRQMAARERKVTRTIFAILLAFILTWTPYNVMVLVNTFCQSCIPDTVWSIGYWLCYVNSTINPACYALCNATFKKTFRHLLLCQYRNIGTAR

Structure (SMILES) | fluorescence slope
Cc1cc(C)cc(OCCCC(=O)O)c1 | 0.00463
c1ccc2c(c1)C(=Nn1cnnc1)c1ccccc1-2 | 0.00319
COc1ccc(C2C(C#N)=C(C)NC3=C2C(=O)CC(C)(C)C3)c(OC)c1 (stereo not given) | 0.00543
CCCN1CCN(CCCNC(=O)Cn2nc(-c3ccc(Cl)cc3)ccc2=O)CC1 | 0.00614
CCCN(CCC)c1nc2ccccc2n2c(C)nnc12 | 0.00414
COc1ccc(CC(=O)NCc2cccs2)cc1 | 0.0067
O=C1c2ccccc2C(O)(Cc2ccccc2)N1Cc1ccco1 (stereo not given) | 0.00578
Cc1[nH]c(=O)[nH]c(=O)c1S(=O)(=O)N(C)Cc1ccccc1 | 0.00478
COc1cccc(NC(=O)Cc2nnc(SCC(=O)c3ccccc3)n2C)c1 | 0.0063
COc1cccc(N2CCN(CC(=O)NCc3cccs3)CC2)c1 | 0.00733
CCN(c1cccc(C)c1)S(=O)(=O)c1ccc2[nH]c(=O)c(=O)[nH]c2c1 | 0.00491
COc1ccccc1CN(Cc1nc2ccccc2c(=O)[nH]1)C(=O)Nc1ccccc1 | 0.0059
Cc1ccccc1-c1nc(CN2CCC(C(=O)NCc3cccnc3)CC2)c(C)o1 | 0.00551
CC1(C)NC(=O)N(CNc2cc(Cl)ccc2Cl)C1=O | 0.00524
CCS(=O)(=O)c1ccc(S(=O)(=O)CC)s1 | 0.00846
O=C(O)C1CCCN1C(=O)Nc1ccc(F)cc1 (stereo not given) | 0.00613
COCC(=O)N(Cc1ccc(OC)cc1)Cc1nc2ccccc2c(=O)[nH]1 | 0.00687
COc1ccc(OCc2cccc(C(=O)O)c2)cc1 | 0.00513
Cc1nc2ccccc2c(=O)n1/N=C/c1ccncc1 | 0.00441
C=C(c1cccc2ccccc12)P(=O)(O)O | 0.00428

Structure (SMILES) | fluorescence slope
COc1ccc(-c2cc3nc4n(c(=O)c3s2)CCC4)cc1 | 0.0055
CCCC(CCC)n1[nH]c(=O)c2c(C)cc(C)nc21 | 0.00554
CCOC(=O)CS(=O)(=O)c1nc(-c2ccccc2)cc(C(F)(F)F)n1 | 0.00498
Cc1n[nH]c(C)c1S(=O)(=O)N1CCCCCC1 | 0.00614
CCN(CCO)C1CC(=O)N(c2ccccc2C)C1=O (stereo not given) | 0.00663
Nc1nc2sc3c(c2c(=O)s1)CCCC3 | 0.00365
CCOC(=O)c1[nH]c(C)c(C(=O)N(C)C)c1C | 0.00674
Cc1cc(C)n(-c2nc3ccccc3c(=O)n2OCCOc2ccccc2)n1 | 0.00727
C/C(NC1CCCC1)=C(/C#N)C(N)=O | 0.00436
CCOc1ccc(C(=O)N(Cc2ccc(N(C)C)cc2)C2CCS(=O)(=O)C2)cc1 (stereo not given) | 0.00328
Cc1ccc(NC(=O)Cn2cccc2)cc1Cl | 0.00925
NC(=O)c1sc2nc(N3CCCCC3)c3c(c2c1N)CCCC3 | 0.00601
O=C(Nc1nc(-c2ccc(S(=O)(=O)N3CCCCCC3)cc2)cs1)c1cccs1 | 0.0134 (active)
Cc1ccc2ncnc(NCCCN3CCOCC3)c2c1 | 0.00376
CCOC(=O)c1cc2c(=O)n3cccc(C)c3nc2n(Cc2ccco2)c1=NC(=O)c1cccnc1 | 0.00326
O=S(=O)(c1ccc2c(c1)OCCO2)N(Cc1ccc(F)cc1)Cc1nnc(-c2cccs2)o1 | 0.00797
COc1ccccc1-n1c(SCC(N)=O)nnc1-c1ccccc1 | 0.00627
CCCNC(=O)c1c(N)n(-c2cc(OC)cc(OC)c2)c2nc3ccccc3nc12 | 0.00602
COc1cc(C2c3c(oc4c(C)cc(C)cc4c3=O)C(=O)N2Cc2cccnc2)cc(OC)c1OC (stereo not given) | 0.0049
O=C(c1cc(-c2ccco2)nn1-c1cccc(Cl)c1)N1CCCCC1 | 0.0049

— PubChem BioAssay
